This passage reports MIC and MIC50 results from ChEMBL document CHEMBL3739331, “Synthesis and Bioactivities of Kanamycin B-Derived Cationic Amphiphiles” (J Med Chem, 2015).

Common to all, as to assay type: functional
Assay [1] relates to Candida albicans. Put plainly: Antifungal activity against azole-resistant Candida albicans MYA-1003 assessed as fractional inhibition after 48 hrs in presence of (2R,3S,4R,5R,6R)-5-amino-2-(aminomethyl)-6-((1R,2S,3S,4R,6S)-4,6-diamino-3-((2S,3R,4S,5S,6S)-4-amino-6-(dodecylthiomethyl)-3,5-dihydroxytetrahydro-2H-pyran-2-yloxy)-2-hydroxycyclohexyloxy)tetrahydro-2H-pyran-3,4-diol by checkerboard microdilution assay. The following applies: MYA-1003, 48 h. The procedure, abridged:
(§1)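 Checkerboard combinations of the aminoglycoside amphiphile with posaconazole against yeast strains, run in duplicate. Each agent's MIC is taken alone and in combination. The fractional inhibitory concentration index (FICI) is calculated to classify the interaction.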
In general terms: In broth dilution the organism is exposed to a series of concentrations in liquid medium.

Assay [2] has as its system Candida albicans. Put plainly: Antifungal activity against azole-resistant Candida albicans MYA-1237 assessed as fractional inhibition after 48 hrs in presence of (2R,3S,4R,5R,6R)-5-amino-2-(aminomethyl)-6-((1R,2S,3S,4R,6S)-4,6-diamino-3-((2S,3R,4S,5S,6S)-4-amino-6-(dodecylthiomethyl)-3,5-dihydroxytetrahydro-2H-pyran-2-yloxy)-2-hydroxycyclohexyloxy)tetrahydro-2H-pyran-3,4-diol by checkerboard microdilution assay. The settings on record: MYA-1237, 48 h. A digest of the protocol: as §1

Assay [3] concerns Candida albicans. Briefly: Antifungal activity against azole-resistant Candida albicans ATCC 90819 after 48 hrs by microbroth dilution method. The following applies: ATCC 90819, 48 h. A digest of the protocol: (§2)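 Yeast MIC by broth microdilution, run in duplicate. The aminoglycoside compounds are read as MIC-0 (complete inhibition). Azoles are read as MIC-2 (50% inhibition).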

In assay [4] the test system is Aspergillus nidulans. Put plainly: Antifungal activity against Aspergillus nidulans ATCC 38163 after 48 hrs by microbroth dilution method. The following applies: ATCC 38163, 48 h. The procedure, abridged:
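Filamentous fungus MIC by broth microdilution, run in duplicate. All compounds are read as MIC-0 (complete inhibition).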

Assay [5] relates to Candida albicans. Briefly: Antifungal activity against azole-resistant Candida albicans MYA-1003 after 48 hrs in presence of (2R,3S,4R,5R,6R)-5-amino-2-(aminomethyl)-6-((1R,2S,3S,4R,6S)-4,6-diamino-3-((2S,3R,4S,5S,6S)-4-amino-6-(dodecylthiomethyl)-3,5-dihydroxytetrahydro-2H-pyran-2-yloxy)-2-hydroxycyclohexyloxy)tetrahydro-2H-pyran-3,4-diol by checkerboard microdilution assay. The following applies: MYA-1003, 48 h. A digest of the protocol: as §1

The test system of assay [6] is Candida albicans. Briefly: Antifungal activity against azole-susceptible Candida albicans ATCC MYA-2876 after 48 hrs by microbroth dilution method. The settings on record: ATCC MYA-2876, 48 h. The procedure, abridged:
as §2

For assay [7], the system named is Candida albicans. Briefly: Antifungal activity against azole-resistant Candida albicans ATCC 90819 assessed as fractional inhibition after 48 hrs in presence of (2R,3S,4R,5R,6R)-5-amino-2-(aminomethyl)-6-((1R,2S,3S,4R,6S)-4,6-diamino-3-((2S,3R,4S,5S,6S)-4-amino-6-(dodecylthiomethyl)-3,5-dihydroxytetrahydro-2H-pyran-2-yloxy)-2-hydroxycyclohexyloxy)tetrahydro-2H-pyran-3,4-diol by checkerboard microdilution assay. The settings on record: ATCC 90819, 48 h. A digest of the protocol:
as §1

Assay [8] deals with Candida albicans. Put plainly: Antifungal activity against azole-resistant Candida albicans ATCC 64124 after 48 hrs in presence of (2R,3S,4R,5R,6R)-5-amino-2-(aminomethyl)-6-((1R,2S,3S,4R,6S)-4,6-diamino-3-((2S,3R,4S,5S,6S)-4-amino-6-(dodecylthiomethyl)-3,5-dihydroxytetrahydro-2H-pyran-2-yloxy)-2-hydroxycyclohexyloxy)tetrahydro-2H-pyran-3,4-diol by checkerboard microdilution assay. The following applies: ATCC 64124, 48 h. The procedure, abridged:
as §1

The test system of assay [9] is Candida albicans. Put plainly: Antifungal activity against azole-resistant Candida albicans ATCC 90819 after 48 hrs in presence of (2R,3S,4R,5R,6R)-5-amino-2-(aminomethyl)-6-((1R,2S,3S,4R,6S)-4,6-diamino-3-((2S,3R,4S,5S,6S)-4-amino-6-(dodecylthiomethyl)-3,5-dihydroxytetrahydro-2H-pyran-2-yloxy)-2-hydroxycyclohexyloxy)tetrahydro-2H-pyran-3,4-diol by checkerboard microdilution assay. The settings on record: ATCC 90819, 48 h. A digest of the protocol: as §1

Assay [10] deals with Candida albicans. Briefly: Antifungal activity against azole-resistant Candida albicans ATCC 64124 after 48 hrs by microbroth dilution method. The settings on record: ATCC 64124, 48 h. A digest of the protocol:
as §2

Assay [11] has as its system Candida albicans. Briefly: Antifungal activity against azole-resistant Candida albicans ATCC 10231 after 48 hrs in presence of (2R,3S,4R,5R,6R)-5-amino-2-(aminomethyl)-6-((1R,2S,3S,4R,6S)-4,6-diamino-3-((2S,3R,4S,5S,6S)-4-amino-6-(dodecylthiomethyl)-3,5-dihydroxytetrahydro-2H-pyran-2-yloxy)-2-hydroxycyclohexyloxy)tetrahydro-2H-pyran-3,4-diol by checkerboard microdilution assay. The settings on record: ATCC 10231, 48 h. The procedure, abridged: as §1

In assay [12] the test system is Candida albicans. Put plainly: Antifungal activity against azole-resistant Candida albicans MYA-1237 after 48 hrs by microbroth dilution method. The settings on record: MYA-1237, 48 h. A digest of the protocol: as §2
The test system of assay [13] is Candida albicans. Briefly: Antifungal activity against azole-susceptible Candida albicans ATCC MYA-2310 assessed as fractional inhibition after 48 hrs in presence of (2R,3S,4R,5R,6R)-5-amino-2-(aminomethyl)-6-((1R,2S,3S,4R,6S)-4,6-diamino-3-((2S,3R,4S,5S,6S)-4-amino-6-(dodecylthiomethyl)-3,5-dihydroxytetrahydro-2H-pyran-2-yloxy)-2-hydroxycyclohexyloxy)tetrahydro-2H-pyran-3,4-diol by checkerboard microdilution assay. The following applies: ATCC MYA-2310, 48 h. The procedure, abridged:
as §1

Assay [14] deals with Candida albicans. Briefly: Antifungal activity against azole-resistant Candida albicans ATCC 10231 after 48 hrs by microbroth dilution method. The following applies: ATCC 10231, 48 h. A digest of the protocol: as §2
In assay [15] the test system is Candida albicans. Put plainly: Antifungal activity against azole-susceptible Candida albicans ATCC MYA-2876 after 48 hrs in presence of (2R,3S,4R,5R,6R)-5-amino-2-(aminomethyl)-6-((1R,2S,3S,4R,6S)-4,6-diamino-3-((2S,3R,4S,5S,6S)-4-amino-6-(dodecylthiomethyl)-3,5-dihydroxytetrahydro-2H-pyran-2-yloxy)-2-hydroxycyclohexyloxy)tetrahydro-2H-pyran-3,4-diol by checkerboard microdilution assay. The following applies: ATCC MYA-2876, 48 h. The procedure, abridged:
as §1

In assay [16] the test system is Candida albicans. Briefly: Antifungal activity against azole-resistant Candida albicans MYA-1003 after 48 hrs by microbroth dilution method. The following applies: MYA-1003, 48 h. The procedure, abridged: as §2
For assay [17], the system named is Candida albicans. Briefly: Antifungal activity against azole-resistant Candida albicans ATCC 64124 assessed as fractional inhibition after 48 hrs in presence of (2R,3S,4R,5R,6R)-5-amino-2-(aminomethyl)-6-((1R,2S,3S,4R,6S)-4,6-diamino-3-((2S,3R,4S,5S,6S)-4-amino-6-(dodecylthiomethyl)-3,5-dihydroxytetrahydro-2H-pyran-2-yloxy)-2-hydroxycyclohexyloxy)tetrahydro-2H-pyran-3,4-diol by checkerboard microdilution assay. The following applies: ATCC 64124, 48 h. A digest of the protocol:
as §1

In assay [18] the test system is Candida albicans. Briefly: Antifungal activity against azole-susceptible Candida albicans ATCC MYA-2876 assessed as fractional inhibition after 48 hrs in presence of (2R,3S,4R,5R,6R)-5-amino-2-(aminomethyl)-6-((1R,2S,3S,4R,6S)-4,6-diamino-3-((2S,3R,4S,5S,6S)-4-amino-6-(dodecylthiomethyl)-3,5-dihydroxytetrahydro-2H-pyran-2-yloxy)-2-hydroxycyclohexyloxy)tetrahydro-2H-pyran-3,4-diol by checkerboard microdilution assay. The settings on record: ATCC MYA-2876, 48 h. A digest of the protocol:
as §1

For assay [19], the system named is Candida albicans. Put plainly: Antifungal activity against azole-susceptible Candida albicans ATCC MYA-2310 after 48 hrs in presence of (2R,3S,4R,5R,6R)-5-amino-2-(aminomethyl)-6-((1R,2S,3S,4R,6S)-4,6-diamino-3-((2S,3R,4S,5S,6S)-4-amino-6-(dodecylthiomethyl)-3,5-dihydroxytetrahydro-2H-pyran-2-yloxy)-2-hydroxycyclohexyloxy)tetrahydro-2H-pyran-3,4-diol by checkerboard microdilution assay. The following applies: ATCC MYA-2310, 48 h. A digest of the protocol:
as §1

Assay [20] deals with Candida albicans. Briefly: Antifungal activity against azole-resistant Candida albicans MYA-1237 after 48 hrs in presence of (2R,3S,4R,5R,6R)-5-amino-2-(aminomethyl)-6-((1R,2S,3S,4R,6S)-4,6-diamino-3-((2S,3R,4S,5S,6S)-4-amino-6-(dodecylthiomethyl)-3,5-dihydroxytetrahydro-2H-pyran-2-yloxy)-2-hydroxycyclohexyloxy)tetrahydro-2H-pyran-3,4-diol by checkerboard microdilution assay. The settings on record: MYA-1237, 48 h. The procedure, abridged:
as §1

For assay [21], the system named is Candida albicans. Briefly: Antifungal activity against azole-resistant Candida albicans ATCC 10231 assessed as fractional inhibition after 48 hrs in presence of (2R,3S,4R,5R,6R)-5-amino-2-(aminomethyl)-6-((1R,2S,3S,4R,6S)-4,6-diamino-3-((2S,3R,4S,5S,6S)-4-amino-6-(dodecylthiomethyl)-3,5-dihydroxytetrahydro-2H-pyran-2-yloxy)-2-hydroxycyclohexyloxy)tetrahydro-2H-pyran-3,4-diol by checkerboard microdilution assay. The settings on record: ATCC 10231, 48 h. A digest of the protocol:
as §1

Molecules are shown by their SMILES. ≈ marks a conversion by molar mass, not a printed value.

What is called MIC is the lowest concentration that inhibits growth of the organism. For orientation: MIC50 means an inhibitory concentration at the 50% level, which refers to growth in some studies and to a panel of isolates in others. Lower therefore signals higher susceptibility.

For `CC[C@@H]([C@H](C)O)n1ncn(-c2ccc(N3CCN(c4ccc(OC[C@@H]5CO[C@@](Cn6cncn6)(c6ccc(F)cc6F)C5)cc4)CC3)cc2)c1=O` [POSACONAZOLE], the MIC is 1.56 µg/mL in assay [1]; 0.78 µg/mL in assay [2]; ≤ 1.95 µg/mL in assay [4]; 0.78 µg/mL in [5]; 0.78 µg/mL in assay [7]; 0.78 µg/mL in [8]. Also, the MIC came to 0.78 µg/mL in assay [9]; 0.06 µg/mL in [11]; 1.56 µg/mL in assay [13]; 0.78 µg/mL in assay [15]; 1.56 µg/mL in [17]; 1.56 µg/mL in assay [18]. In addition, the minimum inhibitory concentration (MIC) in assay [19] came to 0.39 µg/mL; in assay [20], 0.78 µg/mL; in assay [21], 0.06 µg/mL. The MIC50 is 31.2 µg/mL (≈ 44.5 µM) in assay [3]; 7.8 µg/mL (≈ 11.1 µM) in assay [6]; > 62.5 µg/mL in [10]; 15.6 µg/mL (≈ 22.3 µM) in assay [12]; 0.5 µg/mL (≈ 0.713 µM) in assay [14]; 15.6 µg/mL (≈ 22.3 µM) in [16].
